ChEMBL document CHEMBL1148547, “The structure-activity relationships of mansonone F, a potent anti-MRSA sesquiterpenoid quinone: SAR studies on the C6 and C9 analogs” (2006)
Converted amounts (≈) assume the structure as drawn.

What was measured:
Format in all cases: functional
Staphylococcus aureus [1] = test: Antibacterial activity against methicillin-resistant Staphylococcus aureus
How it was run: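 Agar dilution MIC on Mueller–Hinton agar, run per the NCCLS procedure. Test organisms were clinical isolates collected from Seoul hospitals between 1997 and 1999 and stored at -70 °C until use.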

[2] = system: Staphylococcus epidermidis; test: Antibacterial activity against Staphylococcus epidermidis ATCC 12228
How it was run: (§1)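 MIC by agar dilution on Mueller–Hinton agar, following the NCCLS procedure.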

Staphylococcus aureus [3] = test: Antibacterial activity against Staphylococcus aureus ATCC 29213; how it was run: as §1
Bacillus cereus = test: Antibacterial activity against Bacillus cereus ATCC 27348; how it was run: as §1
Staphylococcus aureus [4] = test: Antibacterial activity against Staphylococcus aureus; how it was run: as §1
Bacillus subtilis = test: Antibacterial activity against Bacillus subtilis ATCC 6633; how it was run: as §1
Micrococcus luteus [5] = test: Antibacterial activity against Micrococcus luteus ATCC 9341; how it was run: as §1
Staphylococcus aureus [6] = test: Antibacterial activity against Staphylococcus aureus ATCC 25923; how it was run: as §1
Micrococcus luteus [7] = test: Antibacterial activity against Micrococcus luteus ATCC 10240; how it was run: as §1
Staphylococcus aureus [8] = test: Antibacterial activity against Staphylococcus aureus ATCC 6538P; how it was run: as §1
Klebsiella pneumoniae = test: Antibacterial activity against Klebsiella pneumoniae ATCC 10031; how it was run: as §1

CCCCCCc1ccc2c3c1C(=O)C(=O)C(C)=C3OC=C2C
MIC50 (Staphylococcus aureus [1]): 8 µg/mL (≈ 25.8 µM)
MIC90 (Staphylococcus aureus [1]): 16 µg/mL (≈ 51.5 µM)

CC1=COC2=C(CBr)C(=O)C(=O)c3c(C)ccc1c32
MIC50 (Staphylococcus aureus [1]): 16 µg/mL (≈ 50.1 µM)
MIC90 (Staphylococcus aureus [1]): 16 µg/mL (≈ 50.1 µM)

CCCCc1ccc2c3c1C(=O)C(=O)C(C)=C3OC=C2C
MIC [2]: 0.25 µg/mL (≈ 0.885 µM)
MIC (Staphylococcus aureus [3]): 0.25 µg/mL (≈ 0.885 µM)
MIC (Bacillus cereus): 1 µg/mL (≈ 3.54 µM)
MIC (Staphylococcus aureus [4]; Smith): 0.25 µg/mL (≈ 0.885 µM)
MIC (Staphylococcus aureus [4]; TMS 33): 0.5 µg/mL (≈ 1.77 µM)
MIC (Staphylococcus aureus [4]; TMS 64): 0.25 µg/mL (≈ 0.885 µM)
MIC (Staphylococcus aureus [4]; TMS 417): 0.25 µg/mL (≈ 0.885 µM)
MIC (Bacillus subtilis): 0.5 µg/mL (≈ 1.77 µM)
MIC (Micrococcus luteus [5]): 0.25 µg/mL (≈ 0.885 µM)
MIC (Staphylococcus aureus [6]): 0.25 µg/mL (≈ 0.885 µM)
MIC (Micrococcus luteus [7]): 0.25 µg/mL (≈ 0.885 µM)
MIC (Staphylococcus aureus [8]): 0.25 µg/mL (≈ 0.885 µM)
MIC (Klebsiella pneumoniae): 2 µg/mL (≈ 7.08 µM)
MIC50 (Staphylococcus aureus [1]): 0.5 µg/mL (≈ 1.77 µM)
MIC90 (Staphylococcus aureus [1]): 0.5 µg/mL (≈ 1.77 µM)

CC(=O)C1=C2OC=C(C)c3ccc(C)c(c32)C(=O)C1=O
MIC50 (Staphylococcus aureus [1]): 16 µg/mL (≈ 59.6 µM)
MIC90 (Staphylococcus aureus [1]): 32 µg/mL (≈ 119 µM)

CC1=COC2=C(C)C(=O)C(=O)c3cccc1c32
MIC50 (Staphylococcus aureus [1]): 8 µg/mL (≈ 35.4 µM)
MIC90 (Staphylococcus aureus [1]): 8 µg/mL (≈ 35.4 µM)

CC1=COC2=CC(=O)C(=O)c3c(C)ccc1c32
MIC50 (Staphylococcus aureus [1]): 8 µg/mL (≈ 35.4 µM)
MIC90 (Staphylococcus aureus [1]): 16 µg/mL (≈ 70.7 µM)

CC1=COC2=C(Br)C(=O)C(=O)c3c(C)ccc1c32
MIC50 (Staphylococcus aureus [1]): 8 µg/mL (≈ 26.2 µM)
MIC90 (Staphylococcus aureus [1]): 16 µg/mL (≈ 52.4 µM)

COc1ccc2c3c1C(=O)C(=O)C(C)=C3OC=C2C
MIC50 (Staphylococcus aureus [1]): 8 µg/mL (≈ 31.2 µM)
MIC90 (Staphylococcus aureus [1]): 8 µg/mL (≈ 31.2 µM)

CC1=COC2=C(C)C(=O)C(=O)c3c(C(C)C)ccc1c32
MIC50 (Staphylococcus aureus [1]): 4 µg/mL (≈ 14.9 µM)
MIC90 (Staphylococcus aureus [1]): 16 µg/mL (≈ 59.6 µM)

CCCc1ccc2c3c1C(=O)C(=O)C(C)=C3OC=C2C
MIC50 (Staphylococcus aureus [1]): 1 µg/mL (≈ 3.73 µM)
MIC90 (Staphylococcus aureus [1]): 4 µg/mL (≈ 14.9 µM)

CCCCCc1ccc2c3c1C(=O)C(=O)C(C)=C3OC=C2C
MIC50 (Staphylococcus aureus [1]): 4 µg/mL (≈ 13.5 µM)
MIC90 (Staphylococcus aureus [1]): 8 µg/mL (≈ 27 µM)

CCc1ccc2c3c1C(=O)C(=O)C(C)=C3OC=C2C
MIC50 (Staphylococcus aureus [1]): 8 µg/mL (≈ 31.5 µM)
MIC90 (Staphylococcus aureus [1]): 16 µg/mL (≈ 62.9 µM)

CCCC1=C2OC=C(C)c3ccc(C)c(c32)C(=O)C1=O
MIC50 (Staphylococcus aureus [1]): 4 µg/mL (≈ 14.9 µM)
MIC90 (Staphylococcus aureus [1]): 8 µg/mL (≈ 29.8 µM)

CN[C@H](CC(C)C)C(=O)N[C@H]1C(=O)N[C@@H](CC(N)=O)C(=O)N[C@H]2C(=O)N[C@H]3C(=O)N[C@H](C(=O)N[C@H](C(=O)O)c4cc(O)cc(O)c4-c4cc3ccc4O)[C@H](O)c3ccc(c(Cl)c3)Oc3cc2cc(c3O[C@@H]2O[C@H](CO)[C@@H](O)[C@H](O)[C@H]2O[C@H]2C[C@](C)(N)[C@H](O)[C@H](C)O2)Oc2ccc(cc2Cl)[C@H]1O [VANCOMYCIN]
MIC [2]: 8 µg/mL (≈ 5.52 µM)
MIC (Bacillus cereus): 4 µg/mL (≈ 2.76 µM)
MIC (Bacillus subtilis): 0.5 µg/mL (≈ 0.345 µM)
MIC (Micrococcus luteus [5]): 8 µg/mL (≈ 5.52 µM)
MIC (Staphylococcus aureus [6]): 8 µg/mL (≈ 5.52 µM)
MIC (Micrococcus luteus [7]): 4 µg/mL (≈ 2.76 µM)
MIC (Klebsiella pneumoniae): > 32 µg/mL
MIC50 (Staphylococcus aureus [1]): 2 µg/mL (≈ 1.38 µM)
MIC90 (Staphylococcus aureus [1]): 2 µg/mL (≈ 1.38 µM)

CCC1=C2OC=C(C)c3ccc(C)c(c32)C(=O)C1=O
MIC50 (Staphylococcus aureus [1]): 16 µg/mL (≈ 62.9 µM)
MIC90 (Staphylococcus aureus [1]): > 32 µg/mL

CC1=COC2=C(C)C(=O)C(=O)c3c(C)ccc1c32 [MANSONONE F]
MIC [2]: 0.5 µg/mL (≈ 2.08 µM)
MIC (Staphylococcus aureus [3]): 4 µg/mL (≈ 16.6 µM)
MIC (Bacillus cereus): 4 µg/mL (≈ 16.6 µM)
MIC (Staphylococcus aureus [4]; Smith): 4 µg/mL (≈ 16.6 µM)
MIC (Staphylococcus aureus [4]; TMS 33): 8 µg/mL (≈ 33.3 µM)
MIC (Staphylococcus aureus [4]; TMS 64): 8 µg/mL (≈ 33.3 µM)
MIC (Staphylococcus aureus [4]; TMS 417): 4 µg/mL (≈ 16.6 µM)
MIC (Bacillus subtilis): 2 µg/mL (≈ 8.32 µM)
MIC (Micrococcus luteus [5]): 1 µg/mL (≈ 4.16 µM)
MIC (Staphylococcus aureus [6]): 1 µg/mL (≈ 4.16 µM)
MIC (Micrococcus luteus [7]): 1 µg/mL (≈ 4.16 µM)
MIC (Staphylococcus aureus [8]): 4 µg/mL (≈ 16.6 µM)
MIC (Klebsiella pneumoniae): 8 µg/mL (≈ 33.3 µM)
MIC50 (Staphylococcus aureus [1]): 2 µg/mL (≈ 8.32 µM)
MIC90 (Staphylococcus aureus [1]): 4 µg/mL (≈ 16.6 µM)

CC1=COC2=CC(=O)C(=O)c3cccc1c32
MIC50 (Staphylococcus aureus [1]): > 32 µg/mL
MIC90 (Staphylococcus aureus [1]): > 32 µg/mL

COC(=O)C1=C2OC=C(C)c3ccc(C)c(c32)C(=O)C1=O
MIC50 (Staphylococcus aureus [1]): 16 µg/mL (≈ 56.3 µM)
MIC90 (Staphylococcus aureus [1]): 32 µg/mL (≈ 113 µM)

COC(=O)c1ccc2c3c1C(=O)C(=O)C(C)=C3OC=C2C
MIC50 (Staphylococcus aureus [1]): 16 µg/mL (≈ 56.3 µM)
MIC90 (Staphylococcus aureus [1]): 16 µg/mL (≈ 56.3 µM)

CC1=COC2=C(C)C(=O)C(=O)c3c(CCC(C)C)ccc1c32
MIC50 (Staphylococcus aureus [1]): 8 µg/mL (≈ 27 µM)
MIC90 (Staphylococcus aureus [1]): 16 µg/mL (≈ 54 µM)
